Results reported in ChEMBL document CHEMBL4316593 (Eur J Med Chem, 2019).
Calls of active or inactive are those of the source. The calls are words filed in the database; no cut-off is given here.

Columns and labels:
[1] = Inhibition of RTK/PI3K/AKT/mTOR signaling in human U87 cells assessed as down regulation of FLII gene expression at cytotoxic IC50 measured after 48 hrs relative to control; format: cell-based; settings: U-87MG ATCC
How it was run: (§1)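 U87 cells grown in MEM with 10% FBS at 37°C, 5% CO2. Cells exposed to IC50 of test compound for 48 hrs, alongside untreated and cisplatin controls, each condition in triplicate. RNA isolated and profiled; differential expression called with DESeq2 (q-value < 0.05, fold change > 1.5), fold change versus untreated.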

[2] = test system: U-87 MG; assay: Cytotoxicity against human U87 cells assessed as reduction in cell proliferation by phase contrast microscopic analysis; format: functional, cell-based; settings: U-87MG ATCC
[3] = test system: U-87 MG; assay: Induction of apoptosis in human U87 cells assessed as change in BCL2L1 gene expression at cytotoxic IC50 measured after 48 hrs […] relative to control; format: functional, U-87MG ATCC; how it was run: as §1

CC(=O)C(=NNc1ccccc1C#N)C(C)=O
log2FC [1]: -0.583 | Activity [2]: Active | log2FC [3]: 0.9994
